# Laboratory results: ChEMBL document CHEMBL4689842, “EUbOPEN Chemogenomics Library wave 1” (2021)
# Tested on: Fibroblast
# Assay: Multiplex assay against human fibroblast
# Type: toxicity, cell-based
# Procedure, shortened: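 Four dyes were applied at seeding to live cells: Hoechst33342, BioTracker Green Microtubule Cytoskeleton Dye, MitoTracker Red and Annexin V Alexa Fluor 680. Imaging after compound addition used a CQ1 microscope at 37°C and 5% CO2. CellPathfinder machine-learning gating then sorted cells into Hoechst high-intensity objects or normal cells, normal cells into healthy, pyknosed or fragmented nuclei, and pyknosed cells into mitotic or apoptotic, with tubulin, mitochondrial-mass and membrane-permeability phenotypes given as per cents of healthy-nucleus cells.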
# [1] = 12 h, 1 µM, compound concentration 1 uM, replicate 1
# [2] = 12 h, 1 µM, compound concentration 1 uM, replicate 2
# [3] = 12 h, 10 µM, compound concentration 10 uM, replicate 1
# [4] = 12 h, 10 µM, compound concentration 10 uM, replicate 2
# [5] = 24 h, 1 µM, compound concentration 1 uM, replicate 1
# [6] = 24 h, 1 µM, compound concentration 1 uM, replicate 2
# [7] = 24 h, 10 µM, compound concentration 10 uM, replicate 1
# [8] = 24 h, 10 µM, compound concentration 10 uM, replicate 2
smiles,measurement,setting,value
CCN1CCN(c2ccc(Nc3cc(N(C)C(=O)Nc4c(Cl)c(OC)cc(OC)c4Cl)ncn3)cc2)CC1 [INFIGRATINIB],Population Apoptotic (%),[1],55%
same,Population Fragmented Nuclei (%),[1],28%
same,Population Healthy Nuclei (%),[1],43%
same,Population Hoechst High Intensity Objects (%),[1],24%
same,Population Membrane Permeable-Phenotype (%),[1],2%
same,Population Mitochondria Different-Phenotype (%),[1],12%
same,Population Mitotic Cells (%),[1],44%
same,Population Normal (%),[1],75%
same,Population Pyknosed Nuclei (%),[1],27%
same,Population Tubulin-Different-Phenotype (%),[1],23%
same,Total Cell Count,[1],322
same,Population Apoptotic (%),[2],77%
same,Population Fragmented Nuclei (%),[2],63%
same,Population Healthy Nuclei (%),[2],20%
same,Population Hoechst High Intensity Objects (%),[2],38%
same,Population Membrane Permeable-Phenotype (%),[2],18%
same,Population Mitochondria Different-Phenotype (%),[2],27%
same,Population Mitotic Cells (%),[2],22%
same,Population Normal (%),[2],61%
same,Population Pyknosed Nuclei (%),[2],16%
same,Population Tubulin-Different-Phenotype (%),[2],45%
same,Total Cell Count,[2],89
same,Population Apoptotic (%),[3],61%
same,Population Fragmented Nuclei (%),[3],31%
same,Population Healthy Nuclei (%),[3],55%
same,Population Hoechst High Intensity Objects (%),[3],13%
same,Population Membrane Permeable-Phenotype (%),[3],5%
same,Population Mitotic Cells (%),[3],38%
same,Population Normal (%),[3],86%
same,Population Tubulin-Different-Phenotype (%),[3],3%
same,Total Cell Count,[3],195
same,Population Apoptotic (%),[4],75%
same,Population Fragmented Nuclei (%),[4],60%
same,Population Healthy Nuclei (%),[4],26%
same,Population Hoechst High Intensity Objects (%),[4],34%
same,Population Membrane Permeable-Phenotype (%),[4],17%
same,Population Mitochondria Different-Phenotype (%),[4],5%
same,Population Mitotic Cells (%),[4],25%
same,Population Normal (%),[4],65%
same,Population Pyknosed Nuclei (%),[4],12%
same,Population Tubulin-Different-Phenotype (%),[4],11%
same,Total Cell Count,[4],98
same,Population Apoptotic (%),[5],60%
same,Population Fragmented Nuclei (%),[5],15%
same,Population Healthy Nuclei (%),[5],44%
same,Population Hoechst High Intensity Objects (%),[5],36%
same,Population Membrane Permeable-Phenotype (%),[5],4%
same,Population Mitochondria Different-Phenotype (%),[5],29%
same,Population Mitotic Cells (%),[5],40%
same,Population Normal (%),[5],63%
same,Population Pyknosed Nuclei (%),[5],39%
same,Population Tubulin-Different-Phenotype (%),[5],40%
same,Total Cell Count,[5],259
same,Population Apoptotic (%),[6],66%
same,Population Fragmented Nuclei (%),[6],60%
same,Population Healthy Nuclei (%),[6],27%
same,Population Hoechst High Intensity Objects (%),[6],46%
same,Population Membrane Permeable-Phenotype (%),[6],0%
same,Population Mitochondria Different-Phenotype (%),[6],23%
same,Population Mitotic Cells (%),[6],33%
same,Population Normal (%),[6],53%
same,Population Pyknosed Nuclei (%),[6],12%
same,Population Tubulin-Different-Phenotype (%),[6],38%
same,Total Cell Count,[6],90
same,Population Apoptotic (%),[7],68%
same,Population Fragmented Nuclei (%),[7],26%
same,Population Healthy Nuclei (%),[7],61%
same,Population Hoechst High Intensity Objects (%),[7],15%
same,Population Mitochondria Different-Phenotype (%),[7],3%
same,Population Mitotic Cells (%),[7],31%
same,Population Normal (%),[7],84%
same,Population Pyknosed Nuclei (%),[7],11%
same,Population Tubulin-Different-Phenotype (%),[7],3%
same,Total Cell Count,[7],191
same,Population Apoptotic (%),[8],100%
same,Population Fragmented Nuclei (%),[8],56%
same,Population Healthy Nuclei (%),[8],32%
same,Population Hoechst High Intensity Objects (%),[8],34%
same,Population Membrane Permeable-Phenotype (%),[8],9%
same,Population Mitochondria Different-Phenotype (%),[8],9%
same,Population Mitotic Cells (%),[8],0%
same,Population Normal (%),[8],65%
same,Population Pyknosed Nuclei (%),[8],10%
same,Population Tubulin-Different-Phenotype (%),[8],9%
same,Total Cell Count,[8],99
